Data from ChEMBL document CHEMBL1137886, “Pyridazine derivatives and related compounds. Part 13: Synthesis and antimicrobial activity of some pyridazino[3',4':3,4]pyrazolo[5,1-c]-1,2,4-triazines” (2004).

What was measured:
Staphylococcus aureus [1] = test: In vitro antimicrobial activity against Staphylococcus aureus was evaluated by measuring the diameter of zone of inhibition; NS denotes no significant inhibition; assay type: functional, organism-based
Summary of the method: (§1)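 Disc diffusion on nutrient agar seeded with the bacterium: glass microfiber discs (0.6 cm) saturated with 0.2 mL of aqueous compound solutions at different concentrations; incubation at 37°C for 48 h; diameter of growth-inhibition zone read in millimetres.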

Escherichia coli [2] = test: In vitro antimicrobial activity against Escherichia coli was evaluated by measuring the diameter of zone of inhibition; NS denotes no significant inhibition; assay type: functional, organism-based; summary of the method: as §1
Pseudomonas aeruginosa [3] = test: In vitro antimicrobial activity against Pseudomonas aeruginosa was evaluated by measuring the diameter of zone of inhibition; NS denotes no significant inhibition; assay type: functional, organism-based; summary of the method: as §1
Candida albicans [4] = test: In vitro antifungal activity against Candida albicans was evaluated by measuring the diameter of zone of inhibition; NS denotes no significant inhibition; assay type: functional, organism-based
Summary of the method: (§2)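 Disc diffusion: glass microfiber discs (0.6 cm) saturated with 0.2 mL of aqueous compound solutions at various concentrations, placed on malt extract agar seeded with the yeast; plates incubated at 28°C for 96 h; inhibition zone diameter measured in mm.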

Candida albicans [5] = test: In vitro antifungal activity against Candida albicans was evaluated by measuring the diameter of zone of inhibition; assay type: functional; summary of the method: as §2
Staphylococcus aureus [6] = test: In vitro antimicrobial activity against Staphylococcus aureus was evaluated by measuring the diameter of zone of inhibition; assay type: functional; summary of the method: as §1
Escherichia coli [7] = test: In vitro antimicrobial activity against Escherichia coli was evaluated by measuring the diameter of zone of inhibition; assay type: functional; summary of the method: as §1
Pseudomonas aeruginosa [8] = test: In vitro antimicrobial activity against Pseudomonas aeruginosa was evaluated by measuring the diameter of zone of inhibition; assay type: functional; summary of the method: as §1

Structure (SMILES)	Inhibition (Staphylococcus aureus [1])	Inhibition (Escherichia coli [2])	Inhibition (Pseudomonas aeruginosa [3])	Inhibition (Candida albicans [4])	Inhibition (Candida albicans [5]) [mm]	Inhibition (Staphylococcus aureus [6]) [mm]	Inhibition (Escherichia coli [7]) [mm]	Inhibition (Pseudomonas aeruginosa [8]) [mm]
C/C(=N\NC(N)=O)c1nnc2c3c(-c4ccccc4)c(-c4ccccc4)nnc3nn2c1C	No inhibition	No inhibition	No inhibition	No inhibition	–	–	–	–
Cc1c(C(=O)NNC(N)=O)nnc2c3c(-c4ccccc4)c(-c4ccccc4)nnc3nn12	No inhibition	No inhibition	No inhibition	No inhibition	–	–	–	–
NC(=O)NNC(=O)c1nnc2c3c(-c4ccccc4)c(-c4ccccc4)nnc3nn2c1-c1ccccc1	No inhibition	No inhibition	No inhibition	No inhibition	–	–	–	–
Cc1c(C(=O)NNc2ccccc2)nnc2c3c(-c4ccccc4)c(-c4ccccc4)nnc3nn12	No inhibition	No inhibition	No inhibition	No inhibition	–	–	–	–
Cc1cnnc2c3c(-c4ccccc4)c(-c4ccccc4)nnc3nn12	No inhibition	No inhibition	No inhibition	No inhibition	–	–	–	–
c1ccc(-c2nnc3nn4c(-c5ccccc5)cnnc4c3c2-c2ccccc2)cc1	No inhibition	No inhibition	No inhibition	No inhibition	–	–	–	–
NNC(=O)c1nnc2c3c(-c4ccccc4)c(-c4ccccc4)nnc3nn2c1-c1ccccc1	No inhibition	No inhibition	No inhibition	No inhibition	–	–	–	–
CC(=O)c1nnc2c3c(-c4ccccc4)c(-c4ccccc4)nnc3nn2c1C	–	–	–	–	3	4	–	–
Cc1ccc(/C=N/NC(=O)c2nnc3c4c(-c5ccccc5)c(-c5ccccc5)nnc4nn3c2C)o1	No inhibition	No inhibition	No inhibition	No inhibition	–	–	–	–
COc1ccc(/C=N/NC(=O)c2nnc3c4c(-c5ccccc5)c(-c5ccccc5)nnc4nn3c2C)cc1	–	–	–	–	–	3	–	–
Cc1ccc(/C=N/NC(=O)c2nnc3c4c(-c5ccccc5)c(-c5ccccc5)nnc4nn3c2C)s1	–	–	–	–	2	–	–	–
Cc1c(C(=O)O)nnc2c3c(-c4ccccc4)c(-c4ccccc4)nnc3nn12	No inhibition	No inhibition	No inhibition	No inhibition	–	–	–	–
Cc1c(/C(=N/N)c2ccccc2)nnc2c3c(-c4ccccc4)c(-c4ccccc4)nnc3nn12	No inhibition	No inhibition	No inhibition	No inhibition	–	–	–	–
Cc1c(C(=O)N/N=C/c2cccn2C)nnc2c3c(-c4ccccc4)c(-c4ccccc4)nnc3nn12	No inhibition	No inhibition	No inhibition	No inhibition	–	–	–	–
Cc1c(C(=O)N/N=C/c2ccc3ccccc3c2)nnc2c3c(-c4ccccc4)c(-c4ccccc4)nnc3nn12	No inhibition	No inhibition	No inhibition	No inhibition	–	–	–	–
Cc1c(C(=O)N/N=C/c2ccc(Cl)cc2)nnc2c3c(-c4ccccc4)c(-c4ccccc4)nnc3nn12	No inhibition	No inhibition	No inhibition	No inhibition	–	–	–	–
Cc1c(C(=O)N/N=C/c2ccccc2)nnc2c3c(-c4ccccc4)c(-c4ccccc4)nnc3nn12	No inhibition	No inhibition	No inhibition	No inhibition	–	–	–	–
Cc1c(/C(=N/Nc2ccccc2)c2ccccc2)nnc2c3c(-c4ccccc4)c(-c4ccccc4)nnc3nn12	No inhibition	No inhibition	No inhibition	No inhibition	–	–	–	–
Cc1c(C(=O)N/N=C/c2ccco2)nnc2c3c(-c4ccccc4)c(-c4ccccc4)nnc3nn12	–	–	–	–	–	–	2	–
O=C(NNc1ccccc1)c1nnc2c3c(-c4ccccc4)c(-c4ccccc4)nnc3nn2c1-c1ccccc1	No inhibition	No inhibition	No inhibition	No inhibition	–	–	–	–
O=C(O)c1nnc2c3c(-c4ccccc4)c(-c4ccccc4)nnc3nn2c1-c1ccccc1	No inhibition	No inhibition	No inhibition	No inhibition	–	–	–	–
Cc1c(C(=O)N/N=C/c2ccc[nH]2)nnc2c3c(-c4ccccc4)c(-c4ccccc4)nnc3nn12	–	–	–	–	–	–	2	–
Cc1c(C(=O)N/N=C/c2cccs2)nnc2c3c(-c4ccccc4)c(-c4ccccc4)nnc3nn12	–	–	–	–	–	2	2	–
Cc1c(C(=O)N/N=C/c2ccc([N+](=O)[O-])cc2)nnc2c3c(-c4ccccc4)c(-c4ccccc4)nnc3nn12	–	–	–	–	–	–	5	–
Cc1c(/C(=N/NC(N)=O)c2ccccc2)nnc2c3c(-c4ccccc4)c(-c4ccccc4)nnc3nn12	–	–	–	–	–	4	3	2
CCOC(=O)c1nnc2c3c(-c4ccccc4)c(-c4ccccc4)nnc3nn2c1-c1ccccc1	No inhibition	No inhibition	No inhibition	No inhibition	–	–	–	–
CCOC(=O)c1nnc2c3c(-c4ccccc4)c(-c4ccccc4)nnc3nn2c1C	No inhibition	No inhibition	No inhibition	No inhibition	–	–	–	–
